Test results published in PubChem BioAssay AID493134 (Broad Institute, 2011).
Values joined by “and” are separate entries in the source; they are usually repeats but may differ in a detail not shown here. Equal values may be shown once. Active and inactive are the calls of the source.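 The calls were made as follows: active = growth inhibition with fitted half-maximal dose at or below ten times the top tested dose; inconclusive = flat curve with inhibition of 30 to 70%, or poor fit; inactive = the rest.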

System: not listed separately
Assay: growth inhibition of C. albicans without azole, dose response, counter-screen for antifungal drug resistance project, CaCi-2 strain, Alamar Blue, dry powder, set 7 (AID 493134)
Conditions: C. albicans CaCi-2 growth, Alamar Blue fluorescence, 48 h; at 19.5 µM (top of the series)
In short: (§1)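 System: resistant C. albicans strain CaCi-2; measure: relative growth as intrinsic toxicity counterscreen; times: 48 h compound exposure at 37 °C; buffer or medium: fluconazole-free RPMI synthetic defined medium with MOPS, glucose, uridine; dosing: pinned test compound; technique: Alamar Blue fluorescence, […] Ex 544 nm, Em 590 nm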
With `COC(=O)Cn1nc(-c2cncnc2)c2ccccc21` the activity change, negative = inhibition was 7.98% (inactive).

Same assay, conditions: C. albicans CaCi-2 growth, Alamar Blue fluorescence, 48 h; at 26 µM (top of the series)
With `CC(C)OC(=O)Cn1nc(-c2ccccc2)c2ccccc21` the activity change, negative = inhibition was -0.006% (inactive). In the case of `c1ccc(-c2nn(Cc3nn[nH]n3)c3ccccc23)cc1`, the activity change, negative = inhibition is reported as 9.64% (inactive). For `CC(C)(C)OC(=O)Cn1nc(-c2ccccc2)c2ccccc21`, the activity change, negative = inhibition was -0.465% (inactive). For `COC(=O)Cn1nc(-c2cccc(C)c2)c2ccccc21`, the activity change, negative = inhibition was 7.2% (inactive). For `COC(=O)Cn1nc(-c2ccccc2OC)c2ccccc21`, the activity change, negative = inhibition was -23.3% (inactive). With `COC(=O)Cn1nc(-c2cccc(F)c2)c2ccccc21` the activity change, negative = inhibition was 16% (inactive). In the case of `CCOC(=O)Cn1nc(-c2ccccc2)c2ccccc21`, the activity change, negative = inhibition is reported as -5.31% (inactive). With `COC(=O)Cn1nc(-c2ccccc2)c2ccccc21` the activity change, negative = inhibition was -5.47% (inactive). With `COC(=O)Cn1nc(-c2ccccc2)c2cc(C)ccc21` the activity change, negative = inhibition was 2.54% (inactive). With `COC(=O)Cn1nc(-c2cccc(OC)c2)c2ccccc21` the activity change, negative = inhibition was -0.691% (inactive). In the case of `O=C(Cn1nc(-c2ccccc2)c2ccccc21)Oc1ccccc1`, the activity change, negative = inhibition is reported as 6.4% (inactive). For `COC(=O)Cn1nc(-c2ccccc2C)c2ccccc21`, the activity change, negative = inhibition was -21.2% (inactive). For `COC(=O)Cn1nc(-c2ccccc2)c2ccc(C#N)cc21`, the activity change, negative = inhibition was 21.8% (inactive). In the case of `COCCn1nc(-c2ccccc2)c2ccccc21`, the activity change, negative = inhibition is reported as -0.717% (inactive). With `COC(=O)Cn1nc(-c2ccc(C(F)(F)F)cc2)c2ccccc21` the activity change, negative = inhibition was 4.42% (inactive). With `COC(=O)Cn1nc(-c2ccccc2)c2cc(F)ccc21` the activity change, negative = inhibition was -6.49% (inactive). In the case of `N#CCn1nc(-c2ccccc2)c2ccccc21`, the activity change, negative = inhibition is reported as 11% (inactive). In the case of `COC(=O)Cn1nc(-c2ccccc2)c2ccc(OC)cc21`, the activity change, negative = inhibition is reported as -26.5% (inactive). For `O=C(Cn1c2ccccc2c2nc3n(c(=O)c21)CCS3)N1CCCC1`, the activity change, negative = inhibition was -14.3% (inactive) and -26.7% (inactive). With `CN(C)C(=O)Cn1nc(-c2ccccc2)c2ccccc21` the activity change, negative = inhibition was -25% (inactive). With `COC(=O)Cn1nc(-c2ccccc2)c2ccc(C)cc21` the activity change, negative = inhibition was 0.047% (inactive). For `COC(=O)Cn1nc(-c2ccccc2)c2ccc(F)cc21`, the activity change, negative = inhibition was 5.28% (inactive).

System: C. albicans CaCi-2 (fluconazole-resistant clinical isolate) growth, Alamar Blue fluorescence, 48 h
Assay: as above
Conditions: not given
In short: as §1
For `COC(=O)Cn1nc(-c2ccccc2)c2cc(OC)ccc21`, the AC50 was 20.3 µM. In the case of `COC(=O)Cn1c2ccccc2c2nc3n(c(=O)c21)CCS3`, the AC50 is reported as > 26 µM (inactive). `COC(=O)Cn1nc(-c2ccccc2)c2ccc(C(F)(F)F)cc21` gave an AC50 of 16.4 µM.
